Measurements gathered from unrelated publications.
Protocols differ between the studies behind these lines.

Compound | system | setting | Cmax
COc1ccc2cc3n(c(=O)c2c1OC)CCc1cc2c(cc1-3)OCO2 | male Sprague-Dawley rat, blood | oral, 50 mg/kg | 233 ng/mL
O=C1c2ccncc2C(=O)c2c1[nH]c1ccccc21 | rat, plasma | intravenous, 1 mg/kg, single dose | 3.25 µM
O=C(C=Cc1ccccc1)Nc1cc(-c2ccnc(N3CCC(O)CC3)c2)ccn1 | female Sprague-Dawley rat, plasma | intravenous, 5 mg/kg | 324 ng/mL
Nc1ccc(/C=C/C(=O)NCc2cc3cc(-c4ccc(C(=O)N5CCC(F)(F)CC5)cc4)cc(-c4ccc(F)cc4)c3o2)cn1 | rat, plasma | oral, 3 mg/kg | 5990 ng/mL
N#C[C@@]12C[C@@H]1[C@@H](n1cnc3c(N[C@@H](C4CCC4)C4CC4)nc(I)nc31)[C@H](O)[C@@H]2O | male Wistar rat, plasma | oral, 1 mg/kg | 6.73 ng/mL
C[C@H]1[C@@H](O)O[C@@H]2O[C@@]3(C)CC[C@H]4[C@H](C)CC[C@@H]1[C@@]24OO3 | Sprague-Dawley rat, plasma | oral, 10 mg/kg | 227 ng/mL
CC(=Nc1ccc(N=Cc2cnccn2)cc1)N(C)C | male Sprague-Dawley rat, plasma | oral, 200 mg/kg | 397 ng/mL
Cc1c(C(=O)O)ccc2c3n(nc12)[C@@H]1[C@H](C3)N(CC2CC2)[C@@]2(C(=O)Nc3cc(Cl)ccc32)[C@H]1c1cccc(Cl)c1F | male rat, plasma | oral, 2 mg/kg | 5.7 µM
CC1(CN)CCN(c2cnc3c(Sc4ccncc4Cl)n[nH]c3n2)CC1 | male Sprague-Dawley rat, plasma | oral, 10 mg/kg | 142 ng/mL
O=c1cc(-c2ccc(O)c(O)c2)oc2cc(O)cc(O)c12 | male Sprague-Dawley rat, plasma | oral, 30 mg/kg | 40.1 ng/mL
O=C1CC[C@H](N2Cc3cc(N4CCN(CC5CCN(c6ccc([C@@H]7c8ccc(O)cc8CC[C@@H]7c7ccccc7)cc6)CC5)CC4)ccc3C2=O)C(=O)N1 | male Sprague-Dawley rat, plasma | oral, 20 mg/kg, fed | 1040 ng/mL
